{
  "source": "paper PMC5644118",
  "about": "(Chemical Science, 2014)",
  "molecular_target": "heparin-stabilized human rhSkin β-tryptase (Homo sapiens, UniProt P20231)",
  "sequence (P20231 31-275)": "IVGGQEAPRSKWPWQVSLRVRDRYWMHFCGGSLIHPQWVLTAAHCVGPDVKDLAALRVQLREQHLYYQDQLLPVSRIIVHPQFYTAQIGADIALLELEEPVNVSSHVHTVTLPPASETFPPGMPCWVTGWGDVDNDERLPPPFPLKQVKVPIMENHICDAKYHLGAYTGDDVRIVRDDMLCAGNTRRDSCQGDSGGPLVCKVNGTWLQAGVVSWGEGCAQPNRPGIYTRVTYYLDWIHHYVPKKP",
  "test": "β-tryptase enzyme inhibition assay",
  "format": "biochemical",
  "summary_of_the_method": "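Heparin-stabilized recombinant human skin β-tryptase in 50 mM Tris-HCl, pH 7.4, run in a high-throughput format. Activity was read as release of free AMC from the cleaved Gly-Pro-Arg-AMC peptide substrate. Inhibition mode was assessed by Dixon plots (1/v against inhibitor concentration) at substrate 25, 50, 75, 100, 150 and 200 μM.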",
  "data": [
    {"molecule": "C[C@H](NC(=O)CNC(=O)CCC(=O)N/N=C/c1cc(/C=N/NC(=O)CCC(=O)NCC(=O)N[C@@H](C)C(=O)N[C@@H](Cc2ccccc2)C(=O)N[C@@H](CCC(=O)O)C(N)=O)cc(/C=N/NC(=O)CCC(=O)NCC(=O)N[C@@H](C)C(=O)N[C@@H](Cc2ccccc2)C(=O)N[C@@H](CCC(=O)O)C(N)=O)c1)C(=O)N[C@@H](Cc1ccccc1)C(=O)N[C@@H](CCC(=O)O)C(N)=O", "note": "[5(E)3]", "values": [
      {"measurement": "inhibition of β-tryptase (in words)", "result": "no inhibition of β-tryptase at all"}
    ]}
  ]
}
